From ChEMBL document CHEMBL4627265, “Optimization of 8-oxoadenines with toll-like-receptor 7 and 8 activity” (Bioorg Med Chem Lett, 2020) come the findings set out here.

Holding throughout (type): cell-based
Experiment [1] concerns the target T1, Toll-like receptor 8 (Homo sapiens) (UniProt Q9NR97).
T1 sequence (whole entry): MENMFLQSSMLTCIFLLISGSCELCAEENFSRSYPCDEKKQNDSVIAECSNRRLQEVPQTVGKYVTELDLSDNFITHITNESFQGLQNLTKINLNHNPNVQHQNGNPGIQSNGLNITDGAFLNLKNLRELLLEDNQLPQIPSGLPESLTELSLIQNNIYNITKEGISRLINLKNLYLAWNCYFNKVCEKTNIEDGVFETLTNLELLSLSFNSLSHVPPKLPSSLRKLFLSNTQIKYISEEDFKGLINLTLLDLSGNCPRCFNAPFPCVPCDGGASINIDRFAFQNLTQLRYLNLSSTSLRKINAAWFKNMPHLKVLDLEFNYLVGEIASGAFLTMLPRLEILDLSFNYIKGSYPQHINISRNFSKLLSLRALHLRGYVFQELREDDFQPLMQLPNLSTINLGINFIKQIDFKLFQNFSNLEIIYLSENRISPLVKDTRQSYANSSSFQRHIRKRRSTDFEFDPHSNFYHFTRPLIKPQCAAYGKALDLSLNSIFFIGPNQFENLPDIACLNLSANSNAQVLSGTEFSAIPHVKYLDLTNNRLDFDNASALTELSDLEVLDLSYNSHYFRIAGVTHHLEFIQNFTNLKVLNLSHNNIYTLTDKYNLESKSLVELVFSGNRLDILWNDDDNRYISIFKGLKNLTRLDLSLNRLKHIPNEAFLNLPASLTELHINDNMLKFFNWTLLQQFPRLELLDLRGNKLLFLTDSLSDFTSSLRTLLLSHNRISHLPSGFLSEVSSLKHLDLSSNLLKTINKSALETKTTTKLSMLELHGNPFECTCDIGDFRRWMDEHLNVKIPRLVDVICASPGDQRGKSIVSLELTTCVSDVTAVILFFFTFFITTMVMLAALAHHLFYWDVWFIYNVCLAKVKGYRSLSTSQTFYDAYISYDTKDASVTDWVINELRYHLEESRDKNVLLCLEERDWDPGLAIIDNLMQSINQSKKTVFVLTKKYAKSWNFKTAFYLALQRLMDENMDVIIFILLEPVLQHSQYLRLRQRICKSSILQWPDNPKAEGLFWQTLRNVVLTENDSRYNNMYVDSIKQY
The experiment can be described thus: Agonist activity at TLR8 in human PBMC assessed as induction of myeloid dendritic cell maturation by measuring HLA-DR level at 0.1 uM after 6 hrs by flow cytometry. Put shortly: (§1)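 hPBMCs stimulated 6 h at a single 0.1 μM dose; HLA-DR, MHC-I, CD80 and CD86 on mDCs and pDCs measured by flow cytometry, expressed as fold change versus unstimulated cells. Mean ± SD of three independent experiments in three different donors.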
(Flow cytometry measures light scatter and fluorescence of single cells or particles in a stream.)

The next experiment has as its target T2, Toll-like receptor 7 (Homo sapiens, UniProt Q9NYK1).
T2 sequence (Q9NYK1 whole entry): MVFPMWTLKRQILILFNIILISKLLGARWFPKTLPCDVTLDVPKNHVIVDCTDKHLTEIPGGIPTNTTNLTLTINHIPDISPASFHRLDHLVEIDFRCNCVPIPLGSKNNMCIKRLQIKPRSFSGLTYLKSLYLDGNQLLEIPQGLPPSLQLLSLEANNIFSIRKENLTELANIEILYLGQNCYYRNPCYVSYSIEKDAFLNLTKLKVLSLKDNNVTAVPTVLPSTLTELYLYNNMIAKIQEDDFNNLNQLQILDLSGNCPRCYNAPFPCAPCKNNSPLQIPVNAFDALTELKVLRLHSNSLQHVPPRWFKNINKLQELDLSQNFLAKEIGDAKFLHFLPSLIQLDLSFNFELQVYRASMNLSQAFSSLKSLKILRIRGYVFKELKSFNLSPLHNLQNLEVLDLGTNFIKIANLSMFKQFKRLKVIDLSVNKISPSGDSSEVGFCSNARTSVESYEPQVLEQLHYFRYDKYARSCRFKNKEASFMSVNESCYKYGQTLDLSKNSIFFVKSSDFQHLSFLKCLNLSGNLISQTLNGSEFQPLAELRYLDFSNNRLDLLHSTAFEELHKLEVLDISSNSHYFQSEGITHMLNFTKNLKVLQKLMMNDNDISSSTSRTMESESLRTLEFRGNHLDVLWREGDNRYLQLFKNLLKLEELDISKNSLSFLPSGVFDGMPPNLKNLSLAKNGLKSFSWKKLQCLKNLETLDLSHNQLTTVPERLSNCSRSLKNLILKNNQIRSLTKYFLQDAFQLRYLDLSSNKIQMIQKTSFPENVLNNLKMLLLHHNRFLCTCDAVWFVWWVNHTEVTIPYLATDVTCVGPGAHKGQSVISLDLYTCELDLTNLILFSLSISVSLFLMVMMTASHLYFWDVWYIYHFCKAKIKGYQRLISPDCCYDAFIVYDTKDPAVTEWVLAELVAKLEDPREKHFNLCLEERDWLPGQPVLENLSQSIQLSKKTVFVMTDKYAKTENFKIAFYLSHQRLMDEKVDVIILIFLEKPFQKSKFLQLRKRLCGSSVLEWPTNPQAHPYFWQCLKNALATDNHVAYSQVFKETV
The experiment can be described thus: Agonist activity at human TLR7 expressed in HEK293 cells assessed as induction of NFKappaB activity after 24 hrs by SEAP reporter gene assay. Put shortly: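 HEK293 cells stably transfected with hTLR7 or hTLR8 plus an NFκB-driven SEAP reporter, treated 24 h with compound over a μM range; SEAP secretion read out. EC50 as mean ± SD of three (TLR7) or four (TLR8) independent experiments.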
(In general: In a reporter assay the amount or activity of a reporter protein is the signal.)

Experiment [2] deals with T3, Toll-like receptor 7 (Homo sapiens) (UniProt Q9NYK1).
T3 sequence (whole entry): T2 sequence (Q9NYK1 whole entry)
The experiment can be described thus: Agonist activity at TLR7 in human PBMC assessed as induction of plasmacytoid dendritic cell maturation by measuring CD86 level at 0.1 uM after 6 hrs by flow cytometry. Put shortly: as §1

The target in experiment [3] is T1, Toll-like receptor 8 (Homo sapiens). The experiment can be described thus: Agonist activity at TLR8 in human PBMC assessed as induction of myeloid dendritic cell maturation by measuring MHC-1 level at 0.1 uM after 6 hrs by flow cytometry. Put shortly: as §1
Experiment [4] addresses T3, Toll-like receptor 7 (Homo sapiens). The experiment can be described thus: Agonist activity at TLR7 in human PBMC assessed as induction of plasmacytoid dendritic cell maturation by measuring MHC-1 level at 0.1 uM after 6 hrs by flow cytometry. Put shortly:
as §1

Experiment [5] has the same target. The experiment in a line: Agonist activity at TLR7 in human PBMC assessed as induction of plasmacytoid dendritic cell maturation by measuring CD80 level at 0.1 uM after 6 hrs by flow cytometry. In short, it runs like this:
as §1

Experiment [6] has as its target T1, Toll-like receptor 8 (Homo sapiens). The experiment can be described thus: Agonist activity at TLR8 in human PBMC assessed as induction of myeloid dendritic cell maturation by measuring CD86 level at 0.1 uM after 6 hrs by flow cytometry. Put shortly:
as §1

Active and inactive are the calls of the source. The calls are words filed in the database; no cut-off is given here.

The EC50 is the concentration at which the effect is half-maximal.

Regarding `Nc1nc(OCCCCO)nc2c1[nH]c(=O)n2CC1CCNCC1`, the outcome in experiment [1], in experiment [2], in experiment [3], in experiment [4], in experiment [5] and in experiment [6] was inactive. The 50% effective concentration (EC50) at Toll-like receptor 7 is > 500 µM.
